“Also recorded” adds a separate entry of the source.
Key:
pancreatic cancer = conditions: metastatic pancreatic cancer patients; cited from earlier work
MIA PaCa-2 cells = experiment: MTT cytotoxicity assay, MIA PaCa-2; format: cell-based, human; conditions: for effect of NAC on proliferation inhibitory effect: NAC 5 mM, MTT assay, 72 h; for IC50: Homo sapiens, MIA PaCa-2, 72 h, read-out: IC50 (μM) MIA PaCa-2, MTT assay, 72 h treatment, mean ± SD from three independent experiments
[1] = system: ROS accumulation in MIA PaCa-2 cells; experiment: ROS detection assay; format: cell-based, human; conditions: for ROS accumulation / ROS induction after NAC pretreatment: MIA PaCa-2; for ROS accumulation: compounds at 10, 3.3 or 1.1 μM; for ROS induction after NAC pretreatment: NAC 5 mM for 30 min; for ROS induction and cytotoxicity compared with QD325: triphenylphosphonium derivatives
Method in brief: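 MIA PaCa-2 cells were trypsinised (0.05% trypsin-EDTA), loaded with 20 μM H2DCFDA for 30 min at 37 °C, washed, then seeded at 20,000 cells/well. After 30 min they were given test compound, with DMSO for basal signal and unstained cells plus 10 μM compound for autofluorescence. For NAC runs, cells were pretreated with 5 mM NAC for 30 min, with H2O2 as a control. Fluorescence was read at 493/523 nm over time, in duplicates; three independent experiments.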

MIA PaCa-2 xenograft [2] = conditions: 20 mg/kg, 31-day study, similar MIA PaCa-2 xenograft model; cited from earlier work
[3] = system: nascent RNA synthesis in MIA PaCa-2 cells; experiment: Bru-seq analysis for nascent RNA synthesis; format: cell-based, human; conditions: for apoptosis signaling by IPA analysis: 4 h, QD232 3 times IC50, QD325 5 times IC50; for nascent mitochondrial RNA synthesis: MIA PaCa-2, 4-hour treatment, QD232 at 6.9 μM, QD325 at 5.0 μM; for synthesis of NQO1 and HMOX1 RNAs / transcription of DDIT3 and HSPA5: MIA PaCa-2, 4 h; for synthesis of NQO1 and HMOX1 RNAs: QD232 at 1, 2 or 3 times IC50, QD325 at 1, 2 or 5 times IC50; for transcription of DDIT3 and HSPA5: dose-dependent
MIA PaCa-2 xenograft [4] = experiment: MIA PaCa-2 xenograft tumor growth in NOD/SCID mice; format: in vivo
[5] = tolerability in MIA PaCa-2 engrafted NOD/SCID mice; format: in vivo
BxPC-3 cells = experiment: MTT cytotoxicity assay, BxPC-3; format: cell-based; conditions: Homo sapiens, BXPC-3, 72 h, read-out: IC50 (μM) BxPC-3, MTT assay, 72 h treatment; mean ± SD from three independent experiments

Q: With `Nc1ccn([C@@H]2O[C@H](CO)[C@@H](O)C2(F)F)c(=O)n1` [Gemcitabine] as the compound, how does the median overall survival (pancreatic cancer) read?
A: 6.8 months

Q: What does the source list for `CC(=O)c1cccc(NC2=CC(=O)c3ncncc3C2=O)c1` [QD232, reference compound]?
A: effect of NAC on proliferation inhibitory effect (MIA PaCa-2 cells): attenuated; ROS accumulation [1]: time-and dose-dependent accumulation of ROS; ROS induction after NAC pretreatment [1]: inhibited; suppression of tumor growth (MIA PaCa-2 xenograft [2]): 65%; apoptosis signaling by IPA analysis [3]: significant activation of apoptosis signaling; nascent mitochondrial RNA synthesis [3]: inhibited; synthesis of NQO1 and HMOX1 RNAs [3]: upregulated in a dose-dependent manner; transcription of DDIT3 and HSPA5 [3]: significantly increased

Q: What does the source list for `O=C1C(Nc2ccc(-c3ccccc3)cc2)=CC(=O)c2ncncc21` [QD325, 6-([1,1’-Biphenyl]-4-ylamino)quinazoline-5,8-dione]?
A: Ki67 staining (proliferation marker) in tumor tissues (MIA PaCa-2 xenograft [4]; QD325 5 mg/kg five times a week until day 44, immunohistochemistry): decreased; inhibition of tumor growth, experiment of Figure 6E (MIA PaCa-2 xenograft [4]; QD325 5 mg/kg five times a week, 48 days): 83%; inhibition of tumor growth, experiment of Figure 5A (MIA PaCa-2 xenograft [4]; QD325 5 mg/kg five times a week, day 44): 76%; NQO1, HO-1, CHOP and GRP78 protein levels in tumor lysates (MIA PaCa-2 xenograft [4]; QD325-treated vs vehicle-treated tumors): significantly upregulated; histopathology of H&E stained organ sections ([5]; 5 mg/kg five times a week until day 44): did not reveal any major histopathological changes; systemic toxicity at higher doses ([5]; dose increased from 5 to 20 mg/kg, day 44 to day 67, two mice per group): without any overt systemic toxicity; symptoms of gross toxicity (weakness, weight loss, lethargy) ([5]; study 1, 5 mg/kg five times a week until day 44): No symptoms of gross toxicity; effect of NAC on proliferation inhibitory effect (MIA PaCa-2 cells): attenuated; ROS accumulation [1]: time-and dose-dependent accumulation of ROS; also recorded: stronger and more rapid ROS accumulation; ROS induction after NAC pretreatment [1]: inhibited; apoptosis signaling by IPA analysis [3]: significant activation of apoptosis signaling; nascent mitochondrial RNA synthesis [3]: inhibited; synthesis of NQO1 and HMOX1 RNAs [3]: upregulated in a dose-dependent manner; transcription of DDIT3 and HSPA5 [3]: significantly increased

Q: Which results are given for `COc1cc(NC2=CC(=O)c3ncncc3C2=O)cc(OC)c1OC` [QD326, 6-((3,4,5-Trimethoxyphenyl)amino)quinazoline-5,8-dione]?
A: effect of NAC on proliferation inhibitory effect (MIA PaCa-2 cells): attenuated; ROS accumulation [1]: time-and dose-dependent accumulation of ROS; also recorded: stronger and more rapid ROS accumulation; ROS induction after NAC pretreatment [1]: inhibited

Q: What does the source list for `Nc1ccc(C(=O)NCCC[P+](c2ccccc2)(c2ccccc2)c2ccccc2)cc1` [QD339, (3-(4-Aminobenzamido)propyl)triphenylphosphonium bromide]?
A: IC50 (MIA PaCa-2 cells): > 30 µM; IC50 (BxPC-3 cells): > 30 µM

Q: With `O=C(NCCC[P+](c1ccccc1)(c1ccccc1)c1ccccc1)c1ccc(NC2=CC(=O)c3ncncc3C2=O)cc1.[Br-]` [QD340, (3-(4-((5,8-Dioxo-5,8-dihydroquinazolin-6-yl)amino)benzamido)propyl) triphenylphosphonium bromide] as the compound, how does the “ROS induction and cytotoxicity compared with QD325” value [1] read?
A: did not show better ROS induction and cytotoxicity than QD325

Q: For `Nc1cccc(C(=O)NCCC[P+](c2ccccc2)(c2ccccc2)c2ccccc2)c1` [QD358, (3-(3-Aminobenzamido)propyl)triphenylphosphonium bromide], which IC50 (MIA PaCa-2 cells) is on record?
A: > 30 µM

Q: What about the IC50 (BxPC-3 cells) of the same compound?
A: > 30 µM

Q: With `O=C(NCCC[P+](c1ccccc1)(c1ccccc1)c1ccccc1)c1cccc(NC2=CC(=O)c3ncncc3C2=O)c1.[Br-]` [QD359, (3-(3-((5,8-Dioxo-5,8-dihydroquinazolin-6-yl)amino)benzamido)propyl) triphenylphosphonium bromide] as the compound, how does the “ROS induction and cytotoxicity compared with QD325” value [1] read?
A: did not show better ROS induction and cytotoxicity than QD325

Q: Which median overall survival (pancreatic cancer) does the source give for FOLFIRINOX here?
A: 11.1 months
